Source: PubChem (several laboratories)
Hck-Nef inh – inhibitors of human Hck kinase activated by Nef; P08631; Recombinant Hck-YEEI plus Nef, Z-Lyte FRET kinase assay; inhibition, % at 20 µM; actives 0.68% (n = 220,000); AID 463187;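 active = Hck-Nef kinase inhibition above about 50%, limit read from the data; inactive = inhibition below that limit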;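 also: 0% = DMSO with Hck plus Nef and 100% = Hck alone without Nef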
Target sequence (P08631 whole entry, looked up): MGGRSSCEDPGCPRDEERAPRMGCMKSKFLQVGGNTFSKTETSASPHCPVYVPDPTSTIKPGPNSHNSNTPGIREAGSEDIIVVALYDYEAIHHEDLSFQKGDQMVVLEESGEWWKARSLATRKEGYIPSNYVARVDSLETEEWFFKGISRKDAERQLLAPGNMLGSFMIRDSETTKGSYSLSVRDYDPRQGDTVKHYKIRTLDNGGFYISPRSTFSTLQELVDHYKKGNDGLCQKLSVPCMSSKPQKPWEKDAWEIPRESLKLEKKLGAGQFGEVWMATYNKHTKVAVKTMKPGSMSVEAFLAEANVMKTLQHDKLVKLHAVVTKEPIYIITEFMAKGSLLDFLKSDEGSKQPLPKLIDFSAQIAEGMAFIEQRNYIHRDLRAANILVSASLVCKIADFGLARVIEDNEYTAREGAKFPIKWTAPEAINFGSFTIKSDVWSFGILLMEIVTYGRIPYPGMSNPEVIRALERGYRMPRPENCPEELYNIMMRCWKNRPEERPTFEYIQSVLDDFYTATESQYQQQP
Runt-SMMHC FRET – blocks binding of human RUNX1 Runt domain to CBFb-SMMHC; inhibition, % at 20 µM; Cerulean-Runt/Venus-CBFb-SMMHC FRET ratio 530/480, 1 h; Q01196+Q13951; actives 0.74% (n = 220,000); AID 1434;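 active = mean inhibition across duplicate retests at 20 µM reaching about 50%, limit read from the data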;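 also: 0% = DMSO wells and 100% = wells with excess untagged CBFb-SMMHC; inhibitors lower the FRET ratio by blocking Runt binding to CBFb-SMMHC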
RanGTP-Impb inh – disruptors of Ran-importin-beta complex formation – biochemical, FRET, CFP-Ran, YFP-importin-beta, homogeneous, primary screen. cell-free CFP-Ran/YFP-importin-beta FRET ratio. inhibition, % (no concentration beside the values). AID 2216. actives 1.1% (n = 300,000);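 active = more than half of the replicate wells show a fall in the fluorescence ratio signal beyond about 16%, limit read from the data, passing the limit was not always enough; inconclusive = exactly half of the replicate wells pass the set limit; inactive = fewer than half of replicates pass the limit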;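 also: 0% = DMSO wells and 100% = Ran loaded with GDP instead of GTP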
Runt-CBFb FRET – blocks binding of human RUNX1 Runt domain to CBFb; Q01196+Q13951; Cerulean-Runt/Venus-CBFb FRET ratio 530/480, 1 h; inhibition, % at 20 µM; actives 0.46% (n = 220,000); AID 1496;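 active = inhibition over about 50% at 20 µM in the single-dose screen, limit read from the data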;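 also: 0% = DMSO wells and 100% = excess unlabeled CBFb competitor control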
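Assay system: Cerulean-Runt domain fusion protein, energy donor; Signal: fluorescence energy transfer, 422 nm excitation, 530/480 nm emission; Timing: 1 h compound exposure, room temperature; Control set: unlabeled CBFb; Medium: Tris buffer pH 7.5 with salts and BSA; Compound: single test concentration of 20 µM, 1% DMSO final; Probe or stimulus: Venus-CBFb 100 nM.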
RUNX1 CBFb TR – inhibitors of human RUNX1 Runt domain binding to CBFb | shares compounds with Runt-CBFb FRET | TR-FRET RUNX1 Runt domain-CBFb binding | inhibition, % at 20 µM | actives 20% (n = 480) | AID 1502; in the data active = inhibition above about 40%
An asterisk follows results filed as active; ? = inconclusive; / = not tested or not shown. Hits are enriched below; roughly 1.7% of the tested compounds scored in any of these assays.

SMILES	Hck-Nef inh	Runt-SMMHC FRET	RanGTP-Impb inh	Runt-CBFb FRET	RUNX1 CBFb TR
CCC(C)[C@H](NC(=O)N1CCCCC1)C(=O)OC (some centres undefined)	7.6	-5.2	23.1*	1.4	/
Cc1c(Cc2ccccc2)sc(/N=C/c2c(O)ccc3ccccc23)c1C(N)=O	8.5	63.1*	119.9*	104.8*	28.8
NS(=O)(=O)c1ccc(NC(=S)NCc2ccccc2)cc1	2.7	28.1	5.3	51.5*	6.0
CC(C)OCCCn1c(=N)c(C(N)=S)cc2c(=O)n3ccccc3nc21	39.8	65.3*	13.3	65.3*	20.5
COc1ccc(N2CCN(CCCNC(=O)Cn3c(=O)c4cccn4c4cccnc43)CC2)cc1	/	/	-1.0	/	/
COc1nccnc1NS(=O)(=O)c1ccc(N)cc1	/	/	2.9	/	/
O=[N+]([O-])c1cccc(C(=S)N2CCN(c3ccccc3)CC2)c1	14.2	23.8	1.0	52.6*	20.6
COc1ccc(Cn2c3nc4ccccc4nc3c3c(=O)n(Cc4ccco4)c(C)nc32)cc1	/	47.5	/	51.8*	-29.2
CCOC(=O)c1c(/N=C/c2cc(C)ccc2O)sc2c1CCN(C)C2	2.1	60.1*	56.3*	50.0*	0.3
CCOC(=O)C1=C(C)NC2=C(C(=O)CCC2)C1c1cccs1 (centres undefined)	5.5	2.2	-0.3	-0.8	/
CNC(=O)/C(C#N)=C/c1c(N(Cc2ccccc2)Cc2ccccc2)nc2c(C)cccn2c1=O	-0.8	115.1*	1.2	62.4*	-14.2
CN1CCc2cccc3c2[C@@H]1Cc1ccc(O)c(O)c1-3	7.9	/	/	86.2*	68.3*
O=C1/C(=C/c2ccncc2)SC(=S)N1Nc1ccccc1	-28.3	27.9	8.9	50.2*	49.8*
CCCCNC(=O)CCC(=O)Nc1ccc2nc(N3CCOCC3)cc(C)c2c1	2.8	3.4	-3.0	-3.6	/
COc1ccc(C(O)(c2ccccc2OC)C(CN2CCOCC2)c2ccccc2)cc1 (centres undefined)	22.7	-1.3	/	-3.0	/
COC(=O)c1ccc2c(c1)N(C)S(=O)(=O)c1cnc(SCC(=O)C(C)(C)C)nc1-2	-6.4	-2.1	?	-0.3	/
Cc1nnc(SCC(=O)Nc2ccc([N+](=O)[O-])cc2)n1C	/	/	0.4	/	/
CCOC(=O)c1cc2c(=O)n3ccccc3nc2n(Cc2ccco2)c1=NC(=O)c1cccc(OC)c1	29.8	86.3*	33.0*	98.8*	55.4*
CCN(CC)C(=O)CN1CCC(c2nc3cc(C)c(C)cc3[nH]2)CC1	/	/	-7.2	/	/
CCCOC(=O)C1=C(C)NC2=C(C(=O)CC(C)(C)C2)C1c1cccnc1 (centres undefined)	32.8	127.2*	?	63.4*	-15.4
COc1ccccc1NC(=O)CSc1nnc(-c2ccc(NC(C)=O)cc2)n1C	0.6	-4.5	5.3	-2.7	/
Cc1ccc2nc3c(cc(C(=O)NCCCn4ccnc4)n3C)c(=O)n2c1	34.6	77.1*	-2.8	53.6*	-23.3
CCOc1cccc(NC(=O)/C(C#N)=C\c2cn(CC(=O)O)c3ccccc23)c1	/	/	27.8*	/	/
COc1ccccc1C(=O)Nc1ccc(-c2nnc(SCC(=O)O)n2C)cc1	2.5	-5.1	19.8*	2.0	/
COc1ccccc1N1C(=O)C=C(Sc2nc(C)cc(C)n2)C1=O	-172.3	68.5*	-2.9	59.7*	36.8
SMILES	Hck-Nef inh	Runt-SMMHC FRET	RanGTP-Impb inh	Runt-CBFb FRET	RUNX1 CBFb TR
CCCc1cc(-n2ccnc2C)n2c(nc3ccccc32)c1C#N	/	/	5.6	/	/
O=[N+]([O-])c1ccc(Sc2cc[n+]([O-])c3ccccc23)c([N+](=O)[O-])c1	17.4	4.0	6.3	2.9	/
O=C(Nc1ccc2cn[nH]c2c1)c1c(Cl)cccc1Cl	10.9	8.1	1.4	5.4	/
O=C(O)C1OC(Oc2cc3oc(-c4ccccc4)cc(=O)c3c(O)c2O)C(O)C(O)C1O (centres undefined)	19.7	37.4	1.0	55.8*	8.8
c1cc2c(cc1-c1csc(NNC3=NCCCCC3)n1)OCCO2	34.7	70.9*	-2.0	60.3*	35.1
O=C(COc1ccccc1)NNc1c2ccccc2nc2ccccc12	1.1	80.6*	5.2	58.0*	-1.0
CN(C)Cc1nc2c(c(=O)[nH]1)C1(CCCCC1)Cc1ccccc1-2	4.4	-1.2	?	-0.7	/
Nc1c(S(=O)(=O)c2cccc(Cl)c2)c2nc3ccccc3nc2n1CCN1CCOCC1	2.8	-3.4	12.0	0.6	/
COC1CCN(C(=O)c2ccc3oc(C(C)C)nc3c2)CC1	/	/	-2.4	/	/
C=CCN1C(=O)/C(=C2/Sc3ccc(OC)cc3N2C)SC1=NCc1ccccc1	-45.4	36.6	1.1	51.2*	10.5
O=C1C(Cl)=C(Nc2ccc3cn[nH]c3c2)C(=O)c2ccccc21	-43.2	31.7	4.0	51.2*	-18.7
Cc1[nH]c2ccccc2c1C1=NNC(=Nc2ccc(F)cc2)SC1	0.5	47.2	/	53.4*	-1.5
Cc1ccc(Nc2nnc(-c3ccccc3N)o2)cc1C	2.0	-7.2	1.9	-1.6	/
COc1ccc(NC(=O)CS(=O)c2cccc(C(F)(F)F)c2)cc1 (centres undefined)	/	/	-0.7	/	/
Cc1ccc(/C=c2\sc3nc(-c4ccco4)nn3c2=O)o1	12.7	28.6	12.4	53.2*	88.5*
COc1ccc(C2C3=C(CC(C)(C)CC3=O)Nc3c2c(=O)[nH]c(=O)n3Cc2ccccc2)cc1OC (centres undefined)	5.9	78.7*	87.7*	55.6*	/
CC1=NN(c2nc(-c3ccc(C)cc3)cs2)C(=O)C1N=Nc1cccc(C)c1 (centres undefined)	1.7	-6.7	-0.5	-4.4	/
Oc1ccc(O)c(Cc2nc3ccccc3[nH]2)c1	17.1	4.8	-0.5	53.0*	24.2
CCOc1ccc(CN(C)CC(=O)NCc2ccc(F)cc2)cc1	/	/	1.6	/	/
COc1ccc(NC(=O)/C=C/c2ccc(Br)o2)cn1	23.4	3.9	6.5	14.1	/
CC(=Nc1ccc(O)cc1)c1sc2ccccc2c1O	3.9	-98.2	2.5	-21.8	/
Clc1ccc(Cl)c(OCCN2CCCC2)c1	/	/	-3.8	/	/
Cc1[nH]c2ccccc2c1SCC(=O)O	-7.4	-9.4	-3.6	69.7*	-28.2
Cc1ccc2c(COC(=O)CC3Sc4ccccc4NC3=O)cc(=O)oc2c1C (centres undefined)	2.7	1.9	-1.8	-5.3	/
COc1ccc(S(=O)(=O)NC(C)C(=O)NCc2ccccn2)cc1OC (centres undefined)	/	/	-0.8	/	/
CCC1CCCCN1C(=O)CSc1nc(N)c(NC(=O)c2ccco2)c(=O)[nH]1 (centres undefined)	-4.2	-12.0	2.4	63.1*	-8.8
CN1C(=O)C(Cl)(Cl)C(=O)c2ccccc21	-5.4	55.3	3.4	54.0*	5.2
O=C(CSc1nnc(CNC(=O)c2ccco2)o1)Nc1nc2ccccc2s1	-7.1	20.7	2.2	55.8*	63.7*
CCCn1c(=NC(=O)c2c(-c3c(F)cccc3Cl)noc2C)c(C(=O)OCC)cc2c(=O)n3ccccc3nc21	11.6	60.1*	0.8	71.5*	-79.4
CCC(=O)N1CCN=C1SCc1cccc(C(F)(F)F)c1	/	/	-1.4	/	/
